{"source": "ChEMBL document CHEMBL3751835", "about": "“Discovery of the imidazole-derived GPR40 agonist AM-3189” (Bioorg Med Chem Lett, 2016)", "key": {"[1]": {"assay": "Volume of distribution at steady state in dog at 0.5 mg/kg, iv", "format": "ADME, organism-based, Canis lupus familiaris", "conditions": "in vivo, read-out: Vdss", "summary_of_the_method": "(§1)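 Oral doses given as a suspension in aqueous 1% Tween 80 in 1% methylcellulose; IV doses formulated in 10% N,N-dimethylacetamide, 10% ethanol, 30% propylene glycol, 50% sterile water. Animals per species: mouse n = 2 (plasma from two mice at each time point), rat n = 2, dog n = 3, cynomolgus monkey n = 3.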"}, "[2]": {"target": "Free fatty acid receptor 1 (Homo sapiens, UniProt O14842)", "sequence (O14842 whole entry)": "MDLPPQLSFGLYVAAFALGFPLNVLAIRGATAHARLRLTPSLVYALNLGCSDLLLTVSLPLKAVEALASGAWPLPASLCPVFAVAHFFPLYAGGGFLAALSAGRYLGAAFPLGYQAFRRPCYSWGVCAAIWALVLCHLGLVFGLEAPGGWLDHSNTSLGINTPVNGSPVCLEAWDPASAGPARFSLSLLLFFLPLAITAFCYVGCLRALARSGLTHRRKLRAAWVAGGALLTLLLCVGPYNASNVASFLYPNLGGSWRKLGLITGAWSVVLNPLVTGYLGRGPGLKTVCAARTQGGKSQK", "assay": "Partial agonist activity at human GPR40 expressed in CHO cells measured over 20 secs interval by luminometric analysis in presence of 100% human serum", "format": "cell-based", "summary_of_the_method": "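Aequorin chemiluminescence read-out of calcium flux in a CHO line stably transfected with human GPR40, giving EC50. Run in buffer containing 0.01% human serum albumin, or in 100% human serum to test activity with plasma proteins present.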"}, "[3]": {"target": "Free fatty acid receptor 1 (Rattus norvegicus, UniProt Q8K3T4)", "sequence (Q8K3T4 whole entry)": "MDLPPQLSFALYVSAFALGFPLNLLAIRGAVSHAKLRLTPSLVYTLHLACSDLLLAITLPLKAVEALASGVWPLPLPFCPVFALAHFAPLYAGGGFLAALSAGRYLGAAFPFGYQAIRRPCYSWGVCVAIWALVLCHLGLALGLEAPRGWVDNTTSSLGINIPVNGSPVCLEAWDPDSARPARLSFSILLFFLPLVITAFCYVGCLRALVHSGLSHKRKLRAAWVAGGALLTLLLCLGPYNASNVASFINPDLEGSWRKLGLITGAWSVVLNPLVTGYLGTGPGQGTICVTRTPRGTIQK", "assay": "Agonist activity at rat GPR40 in presence of 0.01% human serum albumin"}, "[4]": {"system": "MDR1", "assay": "Permeability across basolateral to apical side in MDCK cells expressing MDR1", "format": "ADME, cell-based, Canis lupus familiaris", "conditions": "dog, read-out: permeability"}, "[5]": {"target": "T1, Peroxisome proliferator-activated receptor alpha (Homo sapiens) (UniProt Q07869)", "T1 sequence (whole entry)": "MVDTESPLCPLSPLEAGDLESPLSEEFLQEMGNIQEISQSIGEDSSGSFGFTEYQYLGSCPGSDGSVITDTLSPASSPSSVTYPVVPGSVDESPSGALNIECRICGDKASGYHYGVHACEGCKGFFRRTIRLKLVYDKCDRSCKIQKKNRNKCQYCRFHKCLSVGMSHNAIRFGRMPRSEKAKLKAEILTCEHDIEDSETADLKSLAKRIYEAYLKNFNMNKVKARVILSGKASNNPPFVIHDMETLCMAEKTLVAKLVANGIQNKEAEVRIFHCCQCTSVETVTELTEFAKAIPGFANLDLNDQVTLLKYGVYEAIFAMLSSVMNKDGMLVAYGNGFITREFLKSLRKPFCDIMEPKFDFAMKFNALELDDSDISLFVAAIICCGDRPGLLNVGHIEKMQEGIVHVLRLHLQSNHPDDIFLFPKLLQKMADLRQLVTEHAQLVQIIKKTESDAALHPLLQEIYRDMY", "assay": "Activity at PPARalpha (unknown origin) by cell based assay"}, "[6]": {"assay": "Cmax in rat at 2 mg/kg, po", "format": "ADME, organism-based", "design": "dose 2 mg/kg, route oral", "conditions": "in vivo", "summary_of_the_method": "as §1"}, "[7]": {"assay": "Clearance in dog at 0.5 mg/kg, iv", "format": "ADME, organism-based, Canis lupus familiaris", "conditions": "in vivo", "summary_of_the_method": "as §1"}, "[8]": {"system": "MDR1", "assay": "Permeability across apical to basolateral side in MDCK cells expressing MDR1", "format": "ADME, cell-based, Canis lupus familiaris", "conditions": "dog, read-out: permeability"}, "[9]": {"system": "Pancreatic islet", "assay": "Induction of insulin release in human pancreatic islets", "format": "functional"}, "[10]": {"assay": "Oral bioavailability in rat at 2 mg/kg", "format": "ADME, organism-based", "conditions": "in vivo", "summary_of_the_method": "as §1"}, "[11]": {"assay": "Oral bioavailability in cynomolgus monkey at 5 mg/kg", "format": "ADME, organism-based, Macaca fascicularis", "conditions": "in vivo", "summary_of_the_method": "as §1"}, "[12]": {"assay": "Volume of distribution at steady state in cynomolgus monkey at 0.5 mg/kg, iv", "format": "ADME, organism-based, Macaca fascicularis", "conditions": "in vivo, read-out: Vdss", "summary_of_the_method": "as §1"}, "[13]": {"assay": "Agonist activity at dog GPR40 in presence of 0.01% human serum albumin", "design": "species or system Canis lupus familiaris"}}, "note": "Active and inactive are the calls of the source. The rule behind the calls is not given here."}
{"compound": "Cc1cc(Cl)ccc1-c1cccc(COc2ccc([C@H](CC(=O)O)c3nccn3C)cc2)c1", "values": [{"measurement": "Vd", "setting": "[1]", "result": 0.58, "unit": "L/kg"}, {"measurement": "EC50", "setting": "[2]", "result": 10000, "unit": "nM"}, {"measurement": "EC50", "setting": "[3]", "result": 640, "unit": "nM"}, {"measurement": "Papp B→A", "setting": "[4]", "result": 31, "unit": "×10⁻⁶ cm/s"}, {"measurement": "Activity", "setting": "[5]", "result": "inactive"}, {"measurement": "Cmax", "setting": "[6]", "result": 770, "unit": "nM"}, {"measurement": "clearance", "setting": "[7]", "result": 2.5, "unit": "mL/min/kg"}, {"measurement": "Papp A→B", "setting": "[8]", "result": 1.4, "unit": "×10⁻⁶ cm/s"}, {"measurement": "Activity", "setting": "[9]", "result": "Active"}, {"measurement": "bioavailability", "setting": "[10]", "result": 43, "unit": "%"}, {"measurement": "bioavailability", "setting": "[11]", "result": 34, "unit": "%"}, {"measurement": "Vd", "setting": "[12]", "result": 1.6, "unit": "L/kg"}, {"measurement": "EC50", "setting": "[13]", "result": 37, "unit": "nM"}]}
